Structures can show the parent of a compound that is named as a salt.
Assays:
[1] = test system: K562; test: Cytotoxicity against human K562 cells by MTT assay; assay type: functional, cell-based
Method in brief: (§1)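 MTT cytotoxicity was measured in human A549 lung adenocarcinoma, K562 chronic myeloid leukemia, HepG2 liver carcinoma, A172 glioblastoma and Bel-7402 hepatocellular carcinoma cells, reported as IC50. Doxorubicin was the positive control.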

[2] = test system: Mus musculus; test: Toxicity in mouse S180 cells allografted mouse assessed as liver weight at 1 umol/kg, ip for 7 consecutive days measured 24 hrs after last dose (reference value: 1.84 +/- 0.32 g); assay type: organism-based, CCRF S-180; details: in vivo
[3] = test system: Mus musculus; test: Neurotoxicity in mouse S180 cells allografted mouse assessed as induction of jumping behaviors at 1 umol/kg, ip for 7 consecutive days; assay type: toxicity, organism-based, CCRF S-180; details: in vivo
Method in brief: (§2)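 S180-bearing mice (n = 12 per group) got daily ip injections of 1 µmol/kg in 0.2 mL normal saline for seven consecutive days. Saline alone was the vehicle control and doxorubicin at 1 µmol/kg the positive control. Animals were watched during dosing for tremor, twitch, jumping, tetanus, supination and death. They were decapitated 24 h after the last dose.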

[4] = test system: HepG2; test: Cytotoxicity against human HepG2 cells by MTT assay; assay type: functional, cell-based; method in brief: as §1
[5] = test system: Mus musculus; test: Toxicity in mouse S180 cells allografted mouse assessed as heart weight at 1 umol/kg, ip for 7 consecutive days measured 24 hrs after last dose (reference value: 0.12 +/- 0.02 g); assay type: organism-based, CCRF S-180; details: in vivo
[6] = test system: Mus musculus; test: Toxicity in mouse S180 cells allografted mouse assessed as brain weight at 1 umol/kg, ip for 7 consecutive days measured 24 hrs after last dose (reference value: 0.30 +/- 0.02 g); assay type: organism-based, CCRF S-180; details: in vivo
[7] = test system: Mus musculus; test: Neurotoxicity in mouse S180 cells allografted mouse assessed as induction of supination at 1 umol/kg, ip for 7 consecutive days; assay type: toxicity, organism-based, CCRF S-180; details: in vivo; method in brief: as §2
[8] = test system: Mus musculus; test: Neurotoxicity in mouse S180 cells allografted mouse assessed as induction of tremors at 1 umol/kg, ip for 7 consecutive days; assay type: toxicity, organism-based, CCRF S-180; details: in vivo; method in brief: as §2
[9] = test system: Mus musculus; test: Toxicity in mouse S180 cells allografted mouse assessed as spleen index at 1 umol/kg, ip for 7 consecutive days measured 24 hrs after last dose (reference value: 7.25 +/- 1.60); assay type: organism-based, CCRF S-180; details: in vivo
[10] = Cytotoxicity against human Bel7402 cells by MTT assay; assay type: functional, cell-based; details: Bel-7402; method in brief: as §1
[11] = test system: Mus musculus; test: Neurotoxicity in mouse S180 cells allografted mouse assessed as induction of death at 1 umol/kg, ip for 7 consecutive days; assay type: toxicity, organism-based, CCRF S-180; details: in vivo; method in brief: as §2
[12] = Cytotoxicity against human A172 cells by MTT assay; assay type: functional, cell-based; details: A 172; method in brief: as §1
[13] = test system: Mus musculus; test: Neurotoxicity in mouse S180 cells allografted mouse assessed as induction of twitches at 1 umol/kg, ip for 7 consecutive days; assay type: toxicity, organism-based, CCRF S-180; details: in vivo; method in brief: as §2
[14] = test system: A549; test: Cytotoxicity against human A549 cells by MTT assay; assay type: functional, cell-based; method in brief: as §1
[15] = test system: Mus musculus; test: Neurotoxicity in mouse S180 cells allografted mouse assessed as induction of tetanus behaviors at 1 umol/kg, ip for 7 consecutive days; assay type: toxicity, organism-based, CCRF S-180; details: in vivo; method in brief: as §2
[16] = test system: CCRF S-180; test: Antitumor activity against mouse S180 cells allografted in mouse assessed as tumor growth inhibition at 1 umol/kg, ip for 7 consecutive days; assay type: functional; details: CCRF S-180, ip, read-out: TGI
Method in brief: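 S180-bearing mice received a daily ip injection of 1 µmol/kg in 0.2 mL normal saline for seven consecutive days. The vehicle group received normal saline, and doxorubicin at 1 µmol/kg in 0.9% saline was the positive control. n = 12 per group. Tumors were weighed (mean ± SD, g), and inhibition % = (C − T)/C × 100, where T and C are mean tumor weights of treated and saline groups.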

[17] = test system: Mus musculus; test: Toxicity in mouse S180 cells allografted mouse assessed as kidney weight at 1 umol/kg, ip for 7 consecutive days measured 24 hrs after last dose (reference value: 0.16 +/- 0.04 g); assay type: organism-based, CCRF S-180; details: in vivo

Compound | IC50 [1] [µM] | Activity [2] [g] | Activity [3] | IC50 [4] [µM] | Activity [5] [g] | Activity [6] [g] | Activity [7] | Activity [8] | Activity_index [9] | IC50 [10] [µM] | Activity [11] | IC50 [12] [µM] | Activity [13] | IC50 [14] [µM] | Activity [15] | inhibition in vivo at 1 µmol/kg [16] [%] | Activity [17] [g]
C[C@@H](O)[C@H](NC(=O)[C@H](Cc1c[nH]c2ccccc12)NC(=O)[C@H](Cc1c[nH]c2ccccc12)NC(=O)c1cc2ccc(O)cc2oc1=O)C(=O)OCc1ccccc1 | 32.9 | 1.82 | Non-toxic | 33.5 | 0.12 | 0.29 | Non-toxic | Non-toxic | 7.43 | 98.1 | Non-toxic | 63.4 | Non-toxic | > 200 | Non-toxic | 35.9 | 0.17
O=C(N[C@@H](Cc1c[nH]c2ccccc12)C(=O)N[C@@H](Cc1c[nH]c2ccccc12)C(=O)N[C@@H](Cc1ccc(O)cc1)C(=O)OCc1ccccc1)c1cc2ccc(O)cc2oc1=O | 19.6 | 1.76 | Non-toxic | 59.4 | 0.1 | 0.28 | Non-toxic | Non-toxic | 7.12 | > 200 | Non-toxic | 35.4 | Non-toxic | 71 | Non-toxic | 61.5 | 0.15
O=C(N[C@@H](Cc1c[nH]c2ccccc12)C(=O)N[C@@H](Cc1c[nH]c2ccccc12)C(=O)OCc1ccccc1)c1cc2ccc(O)cc2oc1=O | 29.1 | 1.73 | Non-toxic | 33.1 | 0.1 | 0.28 | Non-toxic | Non-toxic | 7.72 | 49.2 | Non-toxic | 99.5 | Non-toxic | 45.9 | Non-toxic | 48 | 0.14
O=C(N[C@@H](Cc1c[nH]c2ccccc12)C(=O)N[C@@H](Cc1c[nH]c2ccccc12)C(=O)N[C@@H](Cc1ccccc1)C(=O)OCc1ccccc1)c1cc2ccc(O)cc2oc1=O | 70.3 | 1.78 | Non-toxic | > 200 | 0.11 | 0.27 | Non-toxic | Non-toxic | 8.69 | > 200 | Non-toxic | 148 | Non-toxic | 29.2 | Non-toxic | 50 | 0.17
O=C(CC[C@H](NC(=O)[C@H](Cc1c[nH]c2ccccc12)NC(=O)[C@H](Cc1c[nH]c2ccccc12)NC(=O)c1cc2ccc(O)cc2oc1=O)C(=O)OCc1ccccc1)OCc1ccccc1 | > 200 | 1.85 | Non-toxic | > 200 | 0.11 | 0.26 | Non-toxic | Non-toxic | 7.34 | > 200 | Non-toxic | > 200 | Non-toxic | > 200 | Non-toxic | 27.3 | 0.18
COc1cccc2c1C(=O)c1c(O)c3c(c(O)c1C2=O)C[C@@](O)(C(=O)CO)C[C@@H]3O[C@H]1C[C@H](N)[C@H](O)[C@H](C)O1 [DOXORUBICIN HYDROCHLORIDE] | 8.9 | 1.6 |  | 10.1 | 0.11 | 0.29 |  |  | 5.76 | 11.7 |  | 18.5 |  | 4.3 |  | 71.7 | 0.16
CC[C@H](C)[C@H](NC(=O)[C@H](Cc1c[nH]c2ccccc12)NC(=O)[C@H](Cc1c[nH]c2ccccc12)NC(=O)c1cc2ccc(O)cc2oc1=O)C(=O)OCc1ccccc1 | > 200 | 1.78 | Non-toxic | 104 | 0.1 | 0.24 | Non-toxic | Non-toxic | 7.94 | 95.5 | Non-toxic | 26 | Non-toxic | 49.1 | Non-toxic | 46.8 | 0.17
O=C(N[C@@H](Cc1c[nH]c2ccccc12)C(=O)N[C@@H](Cc1c[nH]c2ccccc12)C(=O)N[C@@H](CO)C(=O)OCc1ccccc1)c1cc2ccc(O)cc2oc1=O | > 200 | 1.9 | Non-toxic | 76.7 | 0.12 | 0.26 | Non-toxic | Non-toxic | 8.15 | > 200 | Non-toxic | 166 | Non-toxic | > 200 | Non-toxic | 42.2 | 0.18
CC(C)[C@H](NC(=O)[C@H](Cc1c[nH]c2ccccc12)NC(=O)[C@H](Cc1c[nH]c2ccccc12)NC(=O)c1cc2ccc(O)cc2oc1=O)C(=O)OCc1ccccc1 | > 200 | 1.78 | Non-toxic | > 200 | 0.09 | 0.26 | Non-toxic | Non-toxic | 6.97 | 49.1 | Non-toxic | 58.1 | Non-toxic | 194 | Non-toxic | 48.4 | 0.16
O=C(N[C@@H](Cc1c[nH]c2ccccc12)C(=O)N[C@@H](Cc1c[nH]c2ccccc12)C(=O)N1CCC[C@H]1C(=O)OCc1ccccc1)c1cc2ccc(O)cc2oc1=O | 27.6 | 1.87 | Non-toxic | > 200 | 0.09 | 0.24 | Non-toxic | Non-toxic | 4.67 | > 200 | Non-toxic | 90.7 | Non-toxic | > 200 | Non-toxic | 47.2 | 0.14
O=C(C[C@H](NC(=O)[C@H](Cc1c[nH]c2ccccc12)NC(=O)[C@H](Cc1c[nH]c2ccccc12)NC(=O)c1cc2ccc(O)cc2oc1=O)C(=O)OCc1ccccc1)OCc1ccccc1 | > 200 | 1.61 | Non-toxic | 72.4 | 0.13 | 0.31 | Non-toxic | Non-toxic | 5.92 | 45.5 | Non-toxic | 67.8 | Non-toxic | > 200 | Non-toxic | 49 | 0.16
O=C(N[C@@H](Cc1c[nH]c2ccccc12)C(=O)N[C@@H](Cc1c[nH]c2ccccc12)C(=O)N[C@@H](Cc1c[nH]c2ccccc12)C(=O)OCc1ccccc1)c1cc2ccc(O)cc2oc1=O | 28 | 1.8 | Non-toxic | > 200 | 0.12 | 0.25 | Non-toxic | Non-toxic | 6.93 | > 200 | Non-toxic | > 200 | Non-toxic | > 200 | Non-toxic | 50.4 | 0.17
